Results on four compounds are retold here after ChEMBL document CHEMBL2086292, “Chalcogenopyrylium compounds as modulators of the ATP-binding cassette transporters P-glycoprotein (P-gp/ABCB1) and multidrug resistance protein 1 (MRP1/ABCC1)” (J Med Chem, 2012).

Data set [1] concerns the target T1, MRP1 (Multidrug resistance-associated protein 1) (Homo sapiens, UniProt P33527). As to the kind of experiment: Inhibition of human MRP1 mediated uptake of [3H]E2-17betaG in HEK cell membrane vesicles at 5 uM by liquid scintillation counting relative to control. In kind it is cell membranes, HEK293. As to conditions: HEK cell membrane vesicles with human MRP1, probe [3H]E2-17betaG. The method, boiled down: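 Inside-out vesicles from stably transfected HEK-MRP1 cells (2 μg protein) in Tris-sucrose buffer pH 7.4 with [³H]E₂17βG 400 nM, ATP or AMP 4 mM, MgCl₂ 10 mM, 3 min at 37 °C, compound at 5 μM; DMSO ≤1%; stopped by ice-cold dilution, rapid filtration, scintillation counting; ATP-dependent uptake = ATP minus AMP; duplicate wells.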

In another data set the target is P-gp (ABCB1) (Homo sapiens, UniProt P08183). The experiment in a line: (§1) Induction of ATPase activity of human His10-tagged P-gp expressed in BHK cells assessed as inorganic phosphate release after 30 mins relative to control. It is filed as cell-based. To be noted: human His10-tagged P-gp expressed in BHK cells, read-out: FC. The method, boiled down:
(§2)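 Human P-gp with C-terminal His10 tag, stably expressed in BHK cells, purified by Ni-chelate chromatography and mixed 1:1 with 10 mg/mL sheep brain phosphatidylethanolamine in TBS (10 mM Tris/HCl pH 7.4, 150 mM NaCl), then sonicated. Compound titrated, 30 min at 37 °C. Inorganic phosphate released from ATP measured. Vmax expressed as fold over basal activity; KM is the concentration giving half-maximal stimulation.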

Data set [2] has as its target T2, ATP-dependent translocase ABCB1 (Homo sapiens, UniProt P08183). The experiment in a line: Inhibition of VER-stimulated human His10-tagged P-gp ATPase activity expressed in BHK cells after 15 mins. It is filed as cell-based.
In data set [3] the target is T1, MRP1 (Multidrug resistance-associated protein 1). As to the kind of experiment: Inhibition of human MRP1-mediated uptake of [3H]E2-17betaG in HEK cell membrane vesicles at 1 uM by liquid scintillation counting relative to control. It is filed as cell membranes, HEK293. To be noted: HEK cell membrane vesicles with human MRP1, probe [3H]E2-17betaG. The method, boiled down:
(§3)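 Inside-out membrane vesicles from HEK cells stably transfected with human MRP1. Vesicle protein (2 μg) incubated in Tris-sucrose buffer pH 7.4 with 400 nM [3H]E2-17βG, 4 mM ATP or AMP and 10 mM MgCl2, 3 min at 37 °C, in duplicate; DMSO ≤1% final. Stopped by ice-cold dilution and rapid filtration, then scintillation counted. ATP-dependent uptake taken as ATP minus AMP values; inhibition reported as percent.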

Data set [4] shares this target. The experiment in a line: Inhibition of human MRP1 mediated uptake of [3H]E2-17betaG in HEK cell membrane vesicles at 30 uM by liquid scintillation counting relative to control. It is filed as cell membranes, HEK293. As to conditions: HEK cell membrane vesicles with human MRP1, probe [3H]E2-17betaG. The method, boiled down: as §3
Data set [5] relates to MDCK-II. As to the kind of experiment: Inhibition of P-gp expressed in MDCK2-MDR1 cells at 5 uM by calcein AM accumulation assay relative to LSN 335984. In kind it is cell-based. The method, boiled down: (§4)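 MDCKII cells transfected with wild-type human MDR1, seeded at 40000 cells/well and used on day 4. Washed in DPBS with 10 mM HEPES pH 7.4, then compound in the same buffer 30 min at 37 °C. Replaced with compound plus 0.5 μg/mL calcein AM for a further 20 min. Fluorescence read at Ex 485/Em 530 nm. Signal expressed relative to 5 μM LSN 335984, taken as complete inhibition; vehicle 0.25% DMSO. IC50 from 1:1 serial dilutions by variable-slope sigmoidal fit.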

Data set [6] concerns MDCK-II. The experiment in a line: Inhibition of P-gp expressed in MDCK2-MDR1 cells at 25 uM by calcein AM accumulation assay relative to LSN 335984. It is filed as cell-based. A digest of the protocol:
as §4

The target of data set [7] is T1, MRP1 (Multidrug resistance-associated protein 1). The experiment in a line: Inhibition of human MRP1-mediated uptake of [3H]E2-17betaG in HEK cell membrane vesicles at 10 uM by liquid scintillation counter. As to conditions: HEK cell membrane vesicles with human MRP1, probe [3H]E2-17betaG. In kind it is cell membranes, HEK293. The method, boiled down:
as §3

Data set [8] is described as follows: Octanol-water partition coefficient, log P of the compound in PBS at pH 7.4 after 1 hr by shake flask method. In kind it is physicochemical. A digest of the protocol:
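Shake-flask method: saturated n-octanol solution shaken with an equal volume of PBS pH 7.4 for 3–5 min, then left to settle 1 h at 23 °C. Concentration in each layer measured spectrophotometrically.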

Data set [9] in a line: Inhibition of P-gp expressed in MDCK2-MDR1 cells by calcein AM accumulation assay. It is filed as cell-based. To be noted: MDCK-II. A digest of the protocol: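 MDCKII cells transfected with wild-type human MDR1, seeded at 40000 cells/well and used on day 4. Washed in DPBS with 10 mM HEPES pH 7.4, then compound in the same buffer 30 min at 37 °C. Replaced with compound plus 0.5 μg/mL calcein AM for a further 20 min. IC50 from 1:1 serial dilutions by variable-slope sigmoidal fit.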

The nature of data set [10]: Inhibition of P-gp mediated [3H]VIN efflux in MDCK2-MDR1 cells by scintillation counter. As to conditions: MDCK-II. It is filed as cell-based. The method, boiled down: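 MDCKII-MDR1 monolayers on Transwell filters, used on day 6. Rinsed in DPBSH, then preincubated 30 min at 37 °C with compound ([…]) in BSA/DPBSH. [3H]vinblastine (0.25 μCi/mL) plus compound added basolaterally and fresh compound solution added apically. Apical buffer replaced every 10 min; apical radioactivity counted by scintillation. IC50 fitted.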

A short description of data set [11]: Normalized ratio of the compound assessed as ratio of PBA/AB in absence of LSN 335984 to ratio of PBA/AB in presence of LSN 335984 in MDCK2-MDR1 cells at 5 uM after 1 hr. It is filed as ADME, cell-based, Canis lupus familiaris. To be noted: dog, mdck-mdr1, 1 h. A digest of the protocol:
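MDCKII-MDR1 cells seeded at 50000 cells/cm² on Transwell filters, used on day 6. Preincubated 30 min with 4.3 mg/mL BSA in DPBSH, with or without 5 μM LSN 335984. Compound (5 μM) added to the apical or basolateral donor chamber and incubated 1 h at 37 °C with nutation. Donor and receiver samples quantified by LC-MS/MS. AB and BA permeabilities calculated. Normalized ratio is the BA/AB ratio without inhibitor divided by the ratio with inhibitor.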

The subject of data set [12] is P-glycoprotein (MDR1). The experiment in a line: P-glycoprotein-mediated transport in MDCK2-MDR1 cells assessed as permeability across apical to basolateral side at 5 uM after 1 hr. To be noted: dog, MDCK-MDR1.
The subject of data set [13] is P-glycoprotein (MDR1). As to the kind of experiment: P-glycoprotein-mediated transport in MDCK2-MDR1 cells assessed as permeability across basolateral to apical side at 5 uM after 1 hr. To be noted: dog, MDCK-MDR1.
Data set [14] deals with T2, ATP-dependent translocase ABCB1. Described as §1. As to conditions: bhk, 0.5 h. In kind it is cell-based. The method, boiled down: as §2

Some results are limits rather than exact numbers.

T2 sequence (P08183 whole entry): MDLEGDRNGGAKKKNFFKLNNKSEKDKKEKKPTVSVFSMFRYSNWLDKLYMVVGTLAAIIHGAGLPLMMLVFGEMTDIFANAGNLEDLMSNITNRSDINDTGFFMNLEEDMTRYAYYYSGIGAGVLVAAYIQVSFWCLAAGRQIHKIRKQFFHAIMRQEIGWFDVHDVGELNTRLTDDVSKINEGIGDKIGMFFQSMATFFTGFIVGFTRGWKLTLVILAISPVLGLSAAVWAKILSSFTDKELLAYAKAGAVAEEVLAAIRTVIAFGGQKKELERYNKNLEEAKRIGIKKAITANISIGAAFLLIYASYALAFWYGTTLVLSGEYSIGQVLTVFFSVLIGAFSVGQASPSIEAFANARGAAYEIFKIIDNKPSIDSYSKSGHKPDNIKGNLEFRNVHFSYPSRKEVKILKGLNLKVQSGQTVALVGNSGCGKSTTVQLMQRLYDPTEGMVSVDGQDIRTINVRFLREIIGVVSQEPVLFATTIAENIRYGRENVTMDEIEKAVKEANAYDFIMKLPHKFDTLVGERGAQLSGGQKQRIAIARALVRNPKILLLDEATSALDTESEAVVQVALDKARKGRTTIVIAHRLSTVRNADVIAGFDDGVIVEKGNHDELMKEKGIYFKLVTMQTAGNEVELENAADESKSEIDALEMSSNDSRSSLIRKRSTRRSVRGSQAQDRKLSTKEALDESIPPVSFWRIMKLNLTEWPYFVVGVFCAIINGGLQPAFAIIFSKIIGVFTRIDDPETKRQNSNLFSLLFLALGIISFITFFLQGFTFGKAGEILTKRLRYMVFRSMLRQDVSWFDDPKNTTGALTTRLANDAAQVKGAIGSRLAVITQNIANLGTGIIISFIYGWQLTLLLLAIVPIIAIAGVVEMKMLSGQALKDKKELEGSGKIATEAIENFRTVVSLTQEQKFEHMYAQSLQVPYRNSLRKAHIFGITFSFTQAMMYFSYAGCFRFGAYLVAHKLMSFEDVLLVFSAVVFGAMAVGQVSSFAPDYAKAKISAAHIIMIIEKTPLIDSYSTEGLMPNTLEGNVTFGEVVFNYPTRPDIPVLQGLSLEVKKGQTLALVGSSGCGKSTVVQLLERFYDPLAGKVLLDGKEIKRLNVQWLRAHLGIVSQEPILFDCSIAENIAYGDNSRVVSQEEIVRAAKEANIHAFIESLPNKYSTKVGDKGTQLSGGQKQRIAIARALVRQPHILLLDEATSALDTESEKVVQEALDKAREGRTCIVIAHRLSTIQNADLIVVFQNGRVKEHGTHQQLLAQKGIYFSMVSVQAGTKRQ
Chain of P-gp (ABCB1) (P08183 whole entry): as above
T1 sequence (P33527 whole entry): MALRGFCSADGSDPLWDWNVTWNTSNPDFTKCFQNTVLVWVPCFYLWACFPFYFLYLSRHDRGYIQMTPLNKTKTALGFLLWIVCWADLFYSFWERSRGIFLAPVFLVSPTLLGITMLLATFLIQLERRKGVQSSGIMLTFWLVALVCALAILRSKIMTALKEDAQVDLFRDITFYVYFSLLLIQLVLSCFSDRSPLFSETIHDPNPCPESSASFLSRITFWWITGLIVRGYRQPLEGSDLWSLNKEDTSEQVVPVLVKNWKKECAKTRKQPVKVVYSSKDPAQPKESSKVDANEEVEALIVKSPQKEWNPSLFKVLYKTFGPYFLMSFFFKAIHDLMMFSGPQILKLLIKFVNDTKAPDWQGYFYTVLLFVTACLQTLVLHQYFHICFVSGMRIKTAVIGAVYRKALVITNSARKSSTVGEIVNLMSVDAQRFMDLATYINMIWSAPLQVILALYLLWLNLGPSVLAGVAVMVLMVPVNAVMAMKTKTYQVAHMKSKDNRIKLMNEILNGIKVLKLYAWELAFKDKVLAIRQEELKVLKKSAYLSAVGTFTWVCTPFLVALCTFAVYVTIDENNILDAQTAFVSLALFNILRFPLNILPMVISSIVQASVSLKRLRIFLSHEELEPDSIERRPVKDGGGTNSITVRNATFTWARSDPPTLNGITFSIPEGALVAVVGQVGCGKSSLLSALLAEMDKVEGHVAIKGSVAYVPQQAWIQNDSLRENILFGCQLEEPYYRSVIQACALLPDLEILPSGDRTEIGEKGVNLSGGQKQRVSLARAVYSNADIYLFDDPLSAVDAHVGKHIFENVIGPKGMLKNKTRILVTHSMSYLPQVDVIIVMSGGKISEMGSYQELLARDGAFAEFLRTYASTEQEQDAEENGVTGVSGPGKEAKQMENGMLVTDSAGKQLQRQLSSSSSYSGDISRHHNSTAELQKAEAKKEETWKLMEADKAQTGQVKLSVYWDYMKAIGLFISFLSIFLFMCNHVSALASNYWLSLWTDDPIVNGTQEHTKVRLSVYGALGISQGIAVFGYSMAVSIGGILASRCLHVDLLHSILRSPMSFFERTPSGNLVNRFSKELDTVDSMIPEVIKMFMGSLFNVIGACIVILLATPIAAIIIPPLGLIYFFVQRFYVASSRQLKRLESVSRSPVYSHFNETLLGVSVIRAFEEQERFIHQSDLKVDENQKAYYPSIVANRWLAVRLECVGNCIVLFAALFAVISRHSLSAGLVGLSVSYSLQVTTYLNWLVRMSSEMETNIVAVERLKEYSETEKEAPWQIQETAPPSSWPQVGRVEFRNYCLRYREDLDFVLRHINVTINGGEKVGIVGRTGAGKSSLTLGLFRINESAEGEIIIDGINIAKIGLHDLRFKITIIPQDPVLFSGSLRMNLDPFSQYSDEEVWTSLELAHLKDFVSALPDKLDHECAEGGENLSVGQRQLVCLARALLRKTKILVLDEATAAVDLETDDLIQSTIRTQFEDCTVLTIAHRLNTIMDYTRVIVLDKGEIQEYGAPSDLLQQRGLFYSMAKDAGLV

Consider `CC(C)(C)c1cc(-c2ccc(C(=O)O)s2)cc(C(C)(C)C)[te+]1`, for which 5 µM produced 24% inhibition in data set [1]. Also, on P-gp (ABCB1), the fold induction at 0.5 h is less than 1.4. In data set [2], this compound showed an IC50 of 162 µM.
In data set [3], `CN(C)c1ccc(-c2cc(-c3ccc(C(=S)N4CCCCC4)s3)cc(C(C)(C)C)[s+]2)cc1.[Cl-]` returned an inhibition at 1 µM of 36%. In data set [4], this compound came in with an inhibition at 30 µM of 93%. In addition, the fold induction at 0.5 h at P-gp (ABCB1) was found to be 5.2. Also, the inhibition was 31% with MDCK-II [5] and 74% with MDCK-II [6]. In data set [7], the inhibition at 10 µM turned out to be 93%. For the same compound, the logD at 1 h in data set [8] came to 2.1. The IC50 was 38 µM in [9] and 11.5 µM in data set [10]. For the same compound, the Ratio in data set [11] amounted to 705. For the same compound, the Papp A-B at 1 h, 5 µM with P-glycoprotein (MDR1) [12] is 0.03 ×10⁻⁶ cm/s. For the same compound, in the data set on P-glycoprotein (MDR1) [13], the Papp B-A at 1 h, 5 µM is 32 ×10⁻⁶ cm/s.
Take `CC(C)(C)c1cc(-c2ccc(C(=O)O)s2)cc(C(C)(C)C)[se+]1`: the inhibition at 5 µM in [1] stood at 15%. For the same compound, the fold induction at 0.5 h on P-gp (ABCB1) is less than 1.4. The concentration for half-maximal inhibition (IC50) in data set [2] came out at 111 µM.
In data set [4], `CC(C)(C)c1cc(-c2ccc(C(=S)N3CCCCC3)s2)cc(C(C)(C)C)[s+]1.F[P-](F)(F)(F)(F)F` came in with an inhibition at 30 µM of 71%. The “fold change (FC)” value in data set [14] is recorded as 4.4.

The inhibition is the relative decrease from the control value, in per cent. Broadly, the IC50 is the midpoint of a concentration-inhibition curve. By logD is commonly meant lipophilicity at a set pH, counting ionised and neutral species.
